Screening results (PubChem)
Compounds with a hit are over-represented: about 4.6% of the library has one in this group of screens.
TAAR1 agonist – agonists of human TAAR1; 0.99% of 360,000 active; activation, % at 3 µM; Q96RJ0; CHO RD-HGA16 TAAR1, Fluo-8 calcium fluorescence; vehicle wells 0%, saturating PEA agonist 100%;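 active = activation above the mean activation of all test compounds in the run plus 3 SD, cut at about 38% in these data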
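Signal – calcium-sensitive Fluo-8 signal, excitation 470-495, emission 515-575 nm · System – RD-HGA16 (CHO) cells co-expressing Gα16 and hTAAR1 · Incubation – 17-24 h seeding, 75 min 37 °C dye, 30 min RT · Compound dosing – 3 µM single concentration · Repeats – no replicates (n 1)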
CHO parental Ca – signal in parental CHO cells, OX1R antagonist counter-screen. 0.63% of 330,000 active. inhibition, % at 5.6 µM. parental CHO-K1, ATP-induced calcium, Fluo-8 fluorescence. AID 463079;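 active = inhibition above that plate's mean sample inhibition plus 3 SD, cut at about 26% in these data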;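 note: 0% = ATP-challenged DMSO wells and 100% = DMSO wells without ATP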
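Material: Parental CHO cells | Reagent: ATP | Compound dosing: Single nominal dose of 5.6 µM per compound | Detection: Intracellular calcium via Fluo-8 no-wash fluorescent dye | Read-out: % inhibition of ATP-induced calcium mobilization | Benchmarks: Low control ATP plus DMSO, high control DMSO only | Replicates: Singlicate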
GPR7 antagonist – human neuropeptides B/W receptor 1 antagonism; P48145; 1.1% of 290,000 active; inhibition, % at 4.4 µM; GPR7-expressing cells, fluorescence antagonist assay; in the data active = inhibition above about 16%, passing the limit was not always enough;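 note: cells stimulated with the agonist NPW; 0% = agonist with vehicle and 100% = vehicle without agonist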
Target sequence (P48145 whole entry, looked up): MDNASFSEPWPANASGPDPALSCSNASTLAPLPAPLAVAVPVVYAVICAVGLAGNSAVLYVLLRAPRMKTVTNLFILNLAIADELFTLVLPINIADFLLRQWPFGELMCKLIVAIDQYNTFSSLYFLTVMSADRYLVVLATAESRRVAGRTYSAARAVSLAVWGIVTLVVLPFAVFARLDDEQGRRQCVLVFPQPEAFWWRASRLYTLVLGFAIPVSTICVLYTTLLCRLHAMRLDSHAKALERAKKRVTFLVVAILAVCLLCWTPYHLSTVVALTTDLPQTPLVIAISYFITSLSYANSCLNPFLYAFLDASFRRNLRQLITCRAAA
OX1R antag-1 – blocks the human orexin 1 receptor; O43613; OX1R-expressing cells, FRET antagonist read-out; inhibition, % at 6.6 µM; 1.8% of 330,000 active; in the data active = inhibition mostly above about 38%, no sharp cut-off; inactive = mostly below about 40%;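 note: 0% = agonist challenge alone and 100% = reference antagonist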
Target sequence (O43613 whole entry, looked up): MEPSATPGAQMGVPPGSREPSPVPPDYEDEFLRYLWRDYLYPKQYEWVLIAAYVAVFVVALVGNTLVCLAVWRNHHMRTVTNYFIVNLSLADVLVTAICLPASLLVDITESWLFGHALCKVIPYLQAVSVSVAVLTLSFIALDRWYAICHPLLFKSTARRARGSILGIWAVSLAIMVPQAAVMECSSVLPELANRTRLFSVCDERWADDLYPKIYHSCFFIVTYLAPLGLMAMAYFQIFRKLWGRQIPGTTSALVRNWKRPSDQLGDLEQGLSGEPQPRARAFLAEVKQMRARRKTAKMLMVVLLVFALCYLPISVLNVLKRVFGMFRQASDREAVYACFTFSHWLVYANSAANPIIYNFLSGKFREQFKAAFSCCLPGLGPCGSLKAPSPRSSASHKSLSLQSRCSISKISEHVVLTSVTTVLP
TAAR1 antag – antagonists of human TAAR1 | inhibition, % at 3 µM | CHO RD-HGA16 TAAR1, Fluo-8 calcium fluorescence, antagonist | 1.5% of 360,000 active | Q96RJ0;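 active = inhibition above a per-plate cutoff, the mean inhibition of test compounds on that plate plus 3 SD, cut at about 49% in these data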;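 note: 0% = DMSO plus EC80 beta-PEA response and 100% = DMSO alone without agonist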
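test system = CHO RD-HGA16 cells bearing hTAAR1 | replication = singlicate | controls = DMSO-only wells and EC80 β-PEA-stimulated wells | reagent = EC80 β-phenethylamine stimulus | read-out basis = percent inhibition of PEA-evoked calcium signal, max/basal emission ratio | schedule = seeding 17-24 h prior, 75-min 37 °C, 30-min RT dye loading | signal = kinetic Fluo-8 calcium fluorescence measurement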
OX1R antag-2 – human HCRTR1 antagonism. inhibition, % at 5 µM. O43613. 0.43% of 330,000 active. CHO/OX1R cells, Fluo-8 calcium fluorescence, orexin A;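 active = inhibition above its plate's threshold, mean inhibition of all tested compounds on the plate plus 3 SD, cut at about 37% in these data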;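 note: 0% = orexin A challenge wells and 100% = SB-334867-A antagonist wells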
Numbers without * were called inactive; . = not tested or not shown.

SMILES	TAAR1 agonist	CHO parental Ca	GPR7 antagonist	OX1R antag-1	TAAR1 antag	OX1R antag-2
CCOc1ccc(N=c2oc3cc(O)ccc3cc2C(=O)NCC2CCCO2)cc1 (stereo not given)	0.4	-4.5	3.0	20.0	17.2	-12.0
O=C(O)c1ccccc1-c1c2cc(I)c(=O)c(I)c-2oc2c(I)c(O)c(I)cc12	136.4*	77.9*	.	38.5	82.9*	79.0*
Cc1cccc(C(=O)N2c3ccccc3C(=O)OC2c2ccc3c(c2)OCO3)c1 (stereo not given)	7.4	5.9	-10.0	17.1	-3.0	-3.3
c1ccc2c(c1)OCc1nccn1-2	0.5	.	.	.	14.9	.
COc1cc(Br)cc2cc(C(=O)OC3CCN(C)CC3)c(=O)oc12	10.0	11.2	-13.1	49.3*	-1.1	-15.2
C[n+]1c(-c2ccccc2)sc([S-])c1-c1ccccc1	-1.6	39.5*	.	15.1	-13.6	-23.4
Cc1[nH]c(=O)[nH]c(=O)c1S(=O)(=O)N1CCCC(C(=O)NCCc2ccccc2)C1 (stereo not given)	3.2	-12.4	6.8	1.1	-2.1	-10.9
COc1ccc(OC)c(Nc2cc(C)c3ccccc3n2)c1	-3.3	-27.9	21.2	11.0	10.6	-21.7
Cc1ccc(S(=O)(=O)/N=C2\C(=O)c3ccccc3C([O-])=C2n2cc[n+](CCC(C)C)c2)cc1	.	-8.5	-3.6	44.4*	.	-14.7
CC(=O)Nc1cccc(-c2cc(NC(C)=O)c3ncc(-c4cccc(C(F)(F)F)c4)n3c2)c1	17.4	.	.	.	50.1*	.
COCCNc1cc(C)nc2c3c(C)cc(C)nc3nn12	2.3	-9.2	-20.1	14.5	-3.9	-18.0
Cn1cc(S(=O)(=O)N2CCc3ccccc32)cc1C(=O)NC(C)(C)C	3.1	32.5*	-2.7	7.4	-18.4	-9.6
CCCCCC[N+](C)(C)CCSSCC[N+](C)(C)CCCCCC	0.9	-8.7	-14.6	0.7	0.8	-16.9
CN1C[C@H](C(=O)N[C@]2(C)O[C@@]3(O)[C@@H]4CCCN4C(=O)[C@H](Cc4ccccc4)N3C2=O)CC2c3cccc4[nH]cc(c34)C[C@H]21 (stereo not given in full)	2.7	-6.5	.	14.8	7.2	-20.9
Cc1ccc(-c2nn(-c3ccccc3)cc2/C=C/C(=O)Nc2nccs2)cc1	40.4*	-4.9	-5.1	6.8	45.5	-1.2
O=C(Nc1ccc(Cl)c(Cl)c1)N1CCC(N2CCCCC2)CC1	0.1	-4.6	4.0	9.4	-21.3	-16.9
CCOC(=O)c1nn(-c2cc(C(=O)OC)cc(C(=O)OC)c2)cc1O	3.7	-4.8	-10.2	3.0	7.0	-0.2
Cc1ccc(S(=O)(=O)/N=C(/Nc2ccc([N+](=O)[O-])cc2[N+](=O)[O-])c2ccccc2)cc1	0.3	13.3	.	52.0*	-0.1	13.2
Cn1c(Cn2c(=O)sc3ccccc32)nnc1SCc1ccccc1F	-0.5	42.6*	-8.6	13.4	9.2	-14.6
O=C(NCc1cccc(Cl)c1)c1cc(COc2ccc3ncccc3c2)on1	19.0	67.1*	12.4	53.2	21.6	41.7*
CC(=O)OCCNC(=O)c1cc2ccccc2oc1=O	10.8	11.2	-11.8	69.6*	9.6	1.7
NC(=O)c1ncn([C@@H]2O[C@H](C(=O)N3CCN(Cc4ccccn4)CC3)[C@@H](O)[C@H]2O)n1	1.7	.	.	.	-24.4	.
COc1cccc(-c2cnc3c(NC(C)=O)cc(-c4cccc(NS(C)(=O)=O)c4)cn23)c1	7.5	.	.	.	50.4*	.
COc1ccc(CNC(=O)Nc2nc(C(N)CCc3ccccc3)cs2)cc1 (stereo not given)	21.1	.	.	.	31.2	.
CCc1nnc(NC(=O)CSc2nnc(COc3ccccc3)n2Cc2ccccc2)s1	14.5	-14.7	4.1	7.0	-8.5	-21.0
SMILES	TAAR1 agonist	CHO parental Ca	GPR7 antagonist	OX1R antag-1	TAAR1 antag	OX1R antag-2
O=C(C[C@@H]1CC[C@@H]2[C@H](COC[C@H](O)CN2C(=O)Nc2ccc(F)cc2)O1)NCCc1ccncc1	1.9	.	.	.	-19.8	.
Cc1ccc(C(=O)NC(=S)NCc2ccccc2)cc1	2.3	-12.8	-18.6	11.2	-7.2	-25.3
Cc1[nH]c2ccccc2c1/C=N/NC(=O)c1ccccc1	0.9	-15.4	-4.6	7.9	-3.9	-8.3
Cc1ccc(-n2nnnc2-c2cnc3ccc(Cl)cc3c2-c2ccccc2)cc1	0.5	-22.7	-2.0	10.6	-11.2	-23.2
COc1ccc(CN2CCN(C(=O)CC(C)C)CC2)cc1	8.2	6.2	0.7	14.1	-9.0	8.3
N#Cc1cnn2c(C(F)(F)F)cc(-c3ccccc3)nc12	-0.3	54.3*	-12.8	16.0	0.4	-15.2
CCOC(=O)c1sc(NC(=O)c2cc(-c3ccc(C)cc3)nc3ccccc23)c(C#N)c1C	9.6	-5.6	-12.2	5.6	5.5	-16.8
CCN(CC)c1ccc(/C=N/NC(=O)c2cccc(S(=O)(=O)Nc3ccccc3OC)c2)c(O)c1	3.9	-10.4	-18.6	78.8*	10.9	24.8
CC(NC(=O)Cc1ccc(F)cc1)c1ccccc1 (stereo not given)	7.0	-22.4	-11.2	10.9	3.7	-18.6
CCOC(=O)c1cn(CC)c2cc(Cl)c([N+](=O)[O-])cc2c1=O	0.0	-1.9	-11.0	54.8*	-4.0	-10.0
CCCCC(=O)NC(=S)Nc1cc([N+](=O)[O-])ccc1OC	-0.4	40.8*	-12.4	18.6	-42.3	-13.6
CC(C)(C)C(=O)COC(=O)c1ccc(N)c([N+](=O)[O-])c1	5.3	-6.2	-9.7	19.3	-0.4	-0.6
C[C@@H]1CCCCO[C@@H](CN(C)C(=O)NC2CCCCC2)[C@@H](C)CN([C@H](C)CO)C(=O)c2cc(N(C)C)ccc2O1	-0.8	.	.	.	-3.1	.
COc1ccc(C(O)c2ncc(-c3ccccc3Cl)[nH]2)cc1F (stereo not given)	11.9	.	.	.	-14.0	.
CCCN1C=CC(=C/C=C(\C#N)C(=O)OCC)C=C1	.	32.6*	8.0	73.5*	.	36.3
COc1ccc(NC(=O)Nc2ccc([N+](=O)[O-])cc2)cn1	13.1	42.6*	-2.5	34.2	1.2	15.4
CCCN(C(=O)C1CCCN(c2ncnc3c2nc2n3CCCCC2)C1)c1ccccc1C (stereo not given)	1.7	.	.	.	3.8	.
Cc1cccc(/C=C/C(=O)c2ccc([N+](=O)[O-])o2)c1	36.6	-11.6	.	11.9	33.1	-2.5
CN(Cc1ccc(Cl)cc1)C(=O)c1ccc(S(=O)(=O)NCc2ccco2)cc1	10.0	-7.7	.	33.9*	15.2	8.8
CC(C)Cn1c(N)c(C(=O)COC(=O)c2ccccc2F)c(=O)n(C)c1=O	22.1	-5.9	16.8*	14.6	10.5	-23.2
O=[N+]([O-])c1ccc(Sc2nc3ccccc3o2)c([N+](=O)[O-])c1	6.5	15.2	9.2	36.8*	15.7	7.5
CCN(CC)C(=O)C1=C(C)N(CCCN2CCCC2=O)C(=O)C(CC(=O)NCc2cccs2)C1 (stereo not given)	2.3	.	.	.	-24.1	.
CC(C)(C)n1cc(S(=O)(=O)c2ccccc2)[nH]c1=O	4.1	-6.2	-5.3	21.6	-0.7	-8.7
O=C(Nc1ccc(Cl)cc1)Nc1cccc2nsnc12	0.4	13.3	-2.9	44.3*	21.0	2.0
C=CCn1c(-c2cccs2)nc2ccccc21	3.2	-6.7	-9.8	52.1	-6.8	-13.5
O=C(Nc1ccccc1)Nc1cccc(-c2nnco2)c1	43.8*	-8.8	-5.5	14.5	-6.0	-38.7
CCOC(=O)c1[nH]c(C)c(C(=O)Nc2ccc(Cl)cc2)c1C	39.1*	9.6	4.2	5.8	35.5	1.3
CC(C)(C)C(=O)Nc1ccccc1C(=O)NCc1cccnc1	6.0	-27.1	-17.9	10.6	-11.9	-18.2
